These results are taken from publication PMC4506688 (Pharmacology Research & Perspectives, 2015).

Series [1] relates to C8B4 murine microglia. Briefly: On cell polarization assay. It counts as cell-based. Particulars: 1 μg/mL LPS, ligand at EC50 added 1 h after LPS, 24 h. The method in brief:
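C8B4 microglia were seeded at 20,000 cells/well in DMEM with 10% FBS, then switched to 1% FBS the next day. On day 3, LPS was added (final 1 μg/mL), followed 1 h later by the test compound in LPS-containing medium. After 24 h, cells were given anti-CD16/32 or anti-CD206 antibody (2 μg/mL, 2 h), then a SULFO-TAG secondary (2 h). The electrochemiluminescence read-out was normalized to LPS control and analyzed by ANOVA.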

Series [2] has as its system parental HEK-CNG cells. Nature of the series: ACTOne cell-based cAMP assay in parental HEK-CNG cells. Set-up: species or system human. On the technique in general: Cyclic AMP is a second messenger, typically raised through Gs and lowered through Gi signalling.
Series [3] deals with CB2 (Homo sapiens, UniProt P34972). Nature of the series: ACTOne cell-based cAMP assay in HEK-CNG+CB2 cells. Particulars: HEK-CNG+CB2, control agonist.
CB2, sequence (P34972 whole entry): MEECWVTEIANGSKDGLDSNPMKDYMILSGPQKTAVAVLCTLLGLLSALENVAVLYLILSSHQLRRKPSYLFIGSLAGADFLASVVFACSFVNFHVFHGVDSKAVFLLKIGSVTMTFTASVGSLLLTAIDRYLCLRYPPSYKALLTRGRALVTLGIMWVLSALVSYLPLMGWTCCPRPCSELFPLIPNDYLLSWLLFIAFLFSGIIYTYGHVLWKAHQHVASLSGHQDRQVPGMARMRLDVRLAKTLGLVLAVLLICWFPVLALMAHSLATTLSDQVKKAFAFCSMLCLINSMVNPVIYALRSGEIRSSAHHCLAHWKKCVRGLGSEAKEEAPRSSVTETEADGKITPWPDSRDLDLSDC
For series [4], the target named is CB1 (Homo sapiens, UniProt P21554). Nature of the series: ACTOne cell-based cAMP assay in HEK-CNG+CB1 cells. Particulars: HEK-CNG+CB1, control agonist.
CB1, sequence (P21554 whole entry): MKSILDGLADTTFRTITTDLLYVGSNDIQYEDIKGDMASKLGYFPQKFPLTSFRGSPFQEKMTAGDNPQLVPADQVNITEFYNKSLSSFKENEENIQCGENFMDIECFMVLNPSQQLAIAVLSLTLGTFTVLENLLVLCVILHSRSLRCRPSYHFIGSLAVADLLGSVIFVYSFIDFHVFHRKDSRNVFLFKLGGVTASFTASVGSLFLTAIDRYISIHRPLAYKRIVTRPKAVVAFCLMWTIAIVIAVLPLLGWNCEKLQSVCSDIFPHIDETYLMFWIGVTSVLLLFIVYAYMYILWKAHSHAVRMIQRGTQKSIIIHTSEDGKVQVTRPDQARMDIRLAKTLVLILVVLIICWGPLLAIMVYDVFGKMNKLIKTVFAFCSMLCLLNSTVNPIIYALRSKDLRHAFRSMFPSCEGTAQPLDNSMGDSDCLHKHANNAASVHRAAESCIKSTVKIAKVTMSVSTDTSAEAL
The conditions of series [5]: reported; ref Wohnsland and Faller [2001]; cited from earlier work.

Consider `CCCC(C)(C)c1ccc2c(c1)OC(C)(C)[C@@H]1CC=C(C)C[C@@H]21` [JWH 133], for which, in series [1], the “CD16/32 (M1 marker) expression compared to LPS control” value is listed as “decreased CD16/32 expression compared to LPS controls” and the “CD206 (M2 marker) expression compared to LPS control” value (“CD206 … compared to LPS control” for short) is “significantly decreased CD206”.

On to `CCCCCCC(C)(C)c1cc(OC)c([C@@H]2C=C(CO)[C@@H]3C[C@H]2C3(C)C)c(OC)c1` [HU 308], for which, in series [1], the “CD16/32 (M1 marker) expression compared to LPS control” value is on record as “only HU 308 did so significantly (P < 0.001)” and the “CD206 … compared to LPS control” value is on record as “significantly decreased CD206”.

As for SR 144528, in series [1], the “CD16/32 (M1 marker) expression compared to LPS control” value was “also decreased CD16/32 expression in comparison to LPS control” and the “CD206 … compared to LPS control” value is given as “significantly increased CD206”.

`CCCCCCC(C)(C)c1ccc([C@@H]2C[C@H](O)CC[C@H]2CCCO)c(O)c1` [CP 55,940, 2-[(1R,2R,5R)-5-hydroxy-2-(3-hydroxypropyl)cyclohexyl]-5-(2-methyloctan-2-yl)phenol]: the “Change in cAMP-driven fluorescence / cAMP response” value in series [2] is “no response was observed”. For the same molecule, the “Average reduction in cAMP response” value in series [3] and in series [4] was 90% throughout.

As for `CN1C(C(=O)Nc2ccccn2)=C(O)c2ccccc2S1(=O)=O` [piroxicam], in series [5], the Absorbed in humans is on record as 90–100%.
